For data set [1], the system named is Mycolicibacterium smegmatis. In words: Antimycobacterial activity against Mycobacterium smegmatis str. MC2 155 ATCC 700084 assessed as inhibition of mycobacterial growth incubated for 24 hrs by MABA method. Type of data set: functional. As to conditions: MC2 155 ATCC 700084, 24 h. In general terms: The colour change of resazurin is a common sign of viable cells or microbes.

A short description of data set [2]: Cytotoxic activity against mouse RAW264.7 cells assessed as reduction in cell viability incubated for 48 hrs by […] based assay. The gist of the method: (§1)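 RAW264.7 or THP-1 cells were grown in RPMI-1640 with 10% FBS and seeded at 10^5 cells/mL. Compound was two-fold serially diluted from a 50 mg/mL stock, with a solvent-control row. Plates were held 48 h at 37 °C in 5% CO2. Wells were washed twice with PBS, with centrifugation between washes for THP-1, then given fresh RPMI plus 0.01% […]. After overnight incubation, fluorescence was read at 560/590 nm and GIC50 derived.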

The subject of data set [3] is Mycolicibacterium aurum. In words: Antimycobacterial activity against Mycobacterium aurum ATCC 23366 assessed as inhibition of mycobacterial growth at 500 ug/ml incubated for 4 days. Type of data set: functional, organism-based. The method in brief:
(§2)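 HT-SPOTi agar dilution: two-fold serial dilutions of compound were mixed into Middlebrook 7H10 agar with 0.05% glycerol and 10% OADC, giving a final range of 500–0.5 µg/mL. Each well was spotted with 2x10^3 CFU of early-to-mid-log culture. Plates were incubated at 35 or 37 °C until spots appeared in control wells. Controls were DMSO-only and isoniazid. The MIC was read, in triplicate.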

Data set [4] in a line: Cytotoxic activity against human THP1 cells assessed as reduction in cell viability incubated for 48 hrs by […] based assay. Also noted: species or system THP-1. As to conditions: for GI50 at 48 h: THP1 cells; for GI50: thp-1, 48 h. The gist of the method: as §1
In data set [5] the test system is Mycolicibacterium aurum. In words: Inhibition of multidrug resistance efflux pump in Mycobacterium aurum ATCC 23366 assessed as inhibition of ethidium bromide efflux by measuring relative fluorescence units for ethidium bromide accumulation at 1/4 times MIC incubated for 60 mins by fluorimetric assay. The gist of the method:
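Whole-cell efflux assay: early-log cells (OD600 ~0.8) adjusted to OD600 0.4, washed into PBS; 4-6x10^7 bacteria/mL with 0.4% glucose, 0.5 mg/L ethidium bromide substrate and compound at 1/4x MIC. Fluorescence ex 544/em 590 nm at 37 °C every minute for 60 min; accumulation scored 0-4 by relative fluorescence bands. Verapamil positive, PBS negative control.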

The test system of data set [6] is Mycobacterium tuberculosis. In words: Antimycobacterial activity against Mycobacterium tuberculosis mc'2-7000x assessed as inhibition of mycobacterial growth. Type of data set: functional.
Data set [7] deals with Mycobacterium tuberculosis. The data set is described as follows: Antimycobacterial activity against Mycobacterium tuberculosis H37Rv ATTC 27294 assessed as inhibition of mycobacterial growth incubated for 7 days. The class given is functional. The gist of the method: (§3)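 MIC by HT-SPOTi on Middlebrook 7H10 agar with 0.05% (v/v) glycerol and 10% (v/v) OADC in 96-well format. Compounds dissolved at 50 mg/mL (stock), two-fold serial dilutions, final 500-0.5 µg/mL. Each well spotted with 2 µL early-to-midlog culture (2x10^3 CFU), incubated at 37 °C until distinct spots in control wells. DMSO-only and isoniazid controls; triplicate.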

The test system of data set [8] is Mycolicibacterium aurum. In words: Antimycobacterial activity against Mycobacterium aurum ATCC 23366 assessed as inhibition of mycobacterial growth incubated for 4 days. The class given is functional. The gist of the method: as §2
Data set [9] has as its system Mycobacterium tuberculosis. The data set is described as follows: Antimycobacterial activity against Mycobacterium tuberculosis H37Rv ATTC 27294 assessed as inhibition of mycobacterial growth at 500 ug/ml incubated for 7 days. Type of data set: functional, organism-based. The gist of the method: as §3
Data set [10] has as its system Mycobacterium tuberculosis. The data set is described as follows: Antimicrobial activity against Mycobacterium tuberculosis. Type of data set: functional.
Data set [11] can be described thus: Selectivity index, ratio of GIC50 for cytotoxicity against mouse RAW264.7 cells to MIC for Mycobacterium tuberculosis H37Rv ATTC 27294. The class given is toxicity, cell-based. As to conditions: read-out: Selectivity Index. The gist of the method:
(§4)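 SI = GIC50 / H37Rv MIC (agar spot assay). GIC50 from cells in RPMI-1640 + 10% FBS, 37 °C, 5% CO2; 10^5 cells/mL added to two-fold compound dilutions from 50 mg/mL stock, solvent control row. 48 h exposure, washes (THP-1 centrifuged), fresh medium plus 0.01% […], overnight; fluorescence ex 560/em 590 nm.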

A short description of data set [12]: Selectivity index, ratio of GIC50 for cytotoxicity against human THP1 cells to MIC for Mycobacterium tuberculosis H37Rv ATTC 27294. The class given is toxicity, cell-based, THP-1. As to conditions: read-out: Selectivity Index. The gist of the method: as §4
In data set [13] the test system is Mycobacterium tuberculosis. The data set is described as follows: Antimycobacterial activity against Mycobacterium tuberculosis mc'2-7000x assessed as inhibition of mycobacterial growth at 500 ug/ml. Type of data set: functional, organism-based.

In brackets after ≈: the same amount, converted by molar mass. Activity calls are given as the source filed them.

`Cc1cc(CNOCc2ccccc2)c(C)n1-c1ccc(Cl)cc1`: the minimum inhibitory concentration (MIC) in data set [1] and in data set [6] was > 64 µg/mL in each case. The figures for the GI50 at 48 h in data set [2] and in data set [4] were 133 µg/mL (≈ 390 µM) and 67 µg/mL (≈ 197 µM), respectively. Besides, the “growth inhibition (GI)” value (in the data set with Mycolicibacterium aurum [3]; in [9]) was “inactive” throughout. Further, the Activity with Mycolicibacterium aurum [5] stood at 2 RFU. Further, the MIC entry (in [7]; in the data set with Mycolicibacterium aurum [8]) was “inactive” throughout.
As to `CC(C)=CCC/C(C)=C/CNCCNC1C2CC3CC(C2)CC1C3` (configuration not stated) [SQ109], the MIC came to 4 µg/mL (≈ 12.1 µM) in data set [1]; 2 µg/mL (≈ 6.05 µM) in data set [6]; 0.5 µM (≈ 0.165 µg/mL) in data set [10]; 0.51 µg/mL (≈ 1.54 µM) in [7] (H37Rv ATTC 27294, 168 h); 7.8 µg/mL (≈ 23.6 µM) in the data set with Mycolicibacterium aurum [8] (ATCC 23366, 96 h). The GI50 result in data set [4] was “Not Active”. Moreover, in the data set on Mycolicibacterium aurum [5], the Activity turned out to be 2 RFU.
Take `Cc1cc(CNOCc2ccccc2)c(C)n1-c1ccc(F)cc1`: the selectivity ratio is < 1 in data set [11] and < 2.3 in data set [12]. The MIC is > 64 µg/mL in data set [1]; > 64 µg/mL in data set [6]; > 125 µg/mL in [7] (H37Rv ATTC 27294, 168 h). Further, the figures for the GI50 at 48 h in [2] and in data set [4] were 123 µg/mL (≈ 379 µM) and 292 µg/mL (≈ 900 µM), respectively. In addition, in the data set on Mycolicibacterium aurum [3], the “growth inhibition (GI)” value was “inactive”. Also, in the data set with Mycolicibacterium aurum [5], the Activity came out at 4 RFU. In addition, the MIC entry in the data set with Mycolicibacterium aurum [8] was “inactive”.
With `NNC(=O)c1ccncc1` [ISONIAZID], in data set [13], the “growth inhibition (GI)” value is “inactive”. In addition, in [4], the GI50 result is “Not Active”. For the same compound, the MIC entry in [6] was “inactive”. Also, the MIC in data set [7] (H37Rv ATTC 27294, 168 h) was 0.24 µg/mL (≈ 1.75 µM).
Regarding `Cc1cc(/C=N\OCc2ccccc2)c(C)n1-c1ccc(F)cc1`, the “growth inhibition (GI)” value in [13] is “inactive”. The MIC result in data set [6] is “inactive”. The MIC in data set [7] (H37Rv ATTC 27294, 168 h) worked out at 25 µg/mL (≈ 77.5 µM).
For `Cc1cc(CNC2CCCCC2)c(C)n1-c1ccc(Cl)cc1`, the selectivity ratio in data set [11] came out at 50; in [12], 37. Besides, the MIC in data set [1] came out at 8 µg/mL (≈ 25.2 µM); in [6] it was 0.5 µg/mL (≈ 1.58 µM); in data set [7] (H37Rv ATTC 27294, 168 h) it was 0.2 µg/mL (≈ 0.631 µM); in the data set on Mycolicibacterium aurum [8] (ATCC 23366, 96 h), 7.8 µg/mL (≈ 24.6 µM). Besides, the GI50 at 48 h stood at 10 µg/mL (≈ 31.6 µM) in [2] and 7.4 µg/mL (≈ 23.4 µM) in data set [4]. For the same compound, the Activity in the data set on Mycolicibacterium aurum [5] was 2 RFU.
On to `Cc1cc(CN2CCN(C3CCCCC3)CC2)c(C)n1-c1ccc(Cl)cc1`, for which the selectivity ratio in data set [11] was determined as 1.4; in [12], 4.1. The MIC came to 27 µg/mL (≈ 70 µM) in data set [1]; 8 µg/mL (≈ 20.7 µM) in data set [6]; 3.9 µg/mL (≈ 10.1 µM) in data set [7] (H37Rv ATTC 27294, 168 h); 31 µg/mL (≈ 80.3 µM) with Mycolicibacterium aurum [8] (ATCC 23366, 96 h). Also, the GI50 at 48 h was 5.5 µg/mL (≈ 14.2 µM) in [2] and 16 µg/mL (≈ 41.5 µM) in [4]. In addition, the Activity with Mycolicibacterium aurum [5] was 4 RFU.
On to `Cc1cc(CNCCc2ccccc2)c(C)n1-c1ccc(Cl)cc1`, for which the selectivity ratio was determined as 10 in [11] and 7.3 in data set [12]. Besides, the MIC in data set [1] was determined as 32 µg/mL (≈ 94.4 µM); in [6], 4 µg/mL (≈ 11.8 µM); in [7] (H37Rv ATTC 27294, 168 h) it was 1 µg/mL (≈ 2.95 µM); with Mycolicibacterium aurum [8] (ATCC 23366, 96 h), 16 µg/mL (≈ 47.2 µM). The GI50 at 48 h was found to be 9.9 µg/mL (≈ 29.2 µM) in data set [2] and 7.3 µg/mL (≈ 21.5 µM) in data set [4]. Besides, in the data set on Mycolicibacterium aurum [5], the Activity came out at 2 RFU.
With `Cc1cc(/C=N\OCc2ccccc2)c(C)n1-c1ccc(Cl)cc1`, the MIC in data set [1] was > 64 µg/mL; in data set [6], > 64 µg/mL; in [7] (H37Rv ATTC 27294, 168 h), > 125 µg/mL. Besides, the GI50 at 48 h in data set [2] stood at 128 µg/mL (≈ 378 µM); in [4], 500 µg/mL (≈ 1480 µM). In the data set with Mycolicibacterium aurum [3], the “growth inhibition (GI)” value was “inactive”. Also, the Activity in the data set with Mycolicibacterium aurum [5] amounted to 1 RFU. Besides, the selectivity ratio in data set [12] was < 4. For the same compound, the MIC result with Mycolicibacterium aurum [8] was “inactive”.
Consider `Cc1cc(CNCc2ccccc2)c(C)n1-c1ccc(F)cc1`, for which the figures for the selectivity ratio in data set [11] and in data set [12] were 5.6 and 28, respectively. In addition, the MIC was found to be 16 µg/mL (≈ 51.9 µM) in data set [1]; 4 µg/mL (≈ 13 µM) in [6]; 1 µg/mL (≈ 3.24 µM) in [7] (H37Rv ATTC 27294, 168 h); 7.8 µg/mL (≈ 25.3 µM) in the data set on Mycolicibacterium aurum [8] (ATCC 23366, 96 h). Further, the figures for the GI50 at 48 h in data set [2] and in [4] were 5.6 µg/mL (≈ 18.2 µM) and 28 µg/mL (≈ 90.8 µM), respectively. In the data set with Mycolicibacterium aurum [5], the Activity worked out at 1 RFU.
In the case of `Cc1cc(CN2CCN(c3ccccc3)CC2)c(C)n1-c1ccc(Cl)cc1`, the selectivity ratio in data set [11] was 4.2; in [12] it was 3.2. The minimal inhibitory concentration (MIC) in data set [1] worked out at 32 µg/mL (≈ 84.2 µM); in data set [6] it was 32 µg/mL (≈ 84.2 µM); in data set [7] (H37Rv ATTC 27294, 168 h) it was 7.8 µg/mL (≈ 20.5 µM); in the data set on Mycolicibacterium aurum [8] (ATCC 23366, 96 h), 31 µg/mL (≈ 81.6 µM). The 50% growth inhibitory concentration (GI50) at 48 h is 33 µg/mL (≈ 86.9 µM) in data set [2] and 25 µg/mL (≈ 65.8 µM) in data set [4]. In addition, in the data set on Mycolicibacterium aurum [5], the Activity is 1 RFU.

A word on the MIC: it is the smallest concentration in the dilution series that meets the test's criterion for growth inhibition. As a reminder, the GI50 is the concentration that inhibits growth by half.

For the origin of these results see ChEMBL document CHEMBL3797154, “Design and Synthesis of 1-((1,5-Bis(4-chlorophenyl)-2-methyl-1H-pyrrol-3-yl)methyl)-4-methylpiperazine (BM212) and N-Adamantan-2-yl-N'-((E)-3,7-dimethylocta-2,6-dienyl)ethane-1,2-diamine (SQ109) Pyrrole Hybrid Derivatives: Discovery of Potent Antitubercular Agents Effective against …” (J Med Chem, 2016).
